Laboratory results reported in ChEMBL document CHEMBL1240366, “Blockade of X4-tropic HIV-1 cellular entry by GSK812397, a potent noncompetitive CXCR4 receptor antagonist” (Antimicrob Agents Chemother, 2010).
Activity calls are given as the source filed them. The calls are words filed in the database; no cut-off is given here.

Legend:
[1] = target: C-X-C chemokine receptor type 4 (Homo sapiens) (UniProt P61073); test: Antagonist activity at human CXCR4 expressed in HEK293 cells assessed as inhibition of SDF1-induced increase in intracellular calcium level treated 15 mins before agonist challenge measured after 1 hr by FLIPR assay; format: functional, cell-based
C-X-C chemokine receptor type 4 (Homo sapiens), sequence (P61073 whole entry): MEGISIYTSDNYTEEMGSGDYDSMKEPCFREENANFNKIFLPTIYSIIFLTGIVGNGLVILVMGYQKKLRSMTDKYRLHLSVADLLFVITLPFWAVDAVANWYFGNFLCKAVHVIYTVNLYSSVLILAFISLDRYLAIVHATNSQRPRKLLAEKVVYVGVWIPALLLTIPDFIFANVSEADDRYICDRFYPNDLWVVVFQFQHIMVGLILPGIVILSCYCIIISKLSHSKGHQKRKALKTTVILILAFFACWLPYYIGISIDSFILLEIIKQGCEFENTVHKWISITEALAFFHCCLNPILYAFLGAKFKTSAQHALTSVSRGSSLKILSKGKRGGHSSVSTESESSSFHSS

[2] = Volume of distribution at steady state in rat at 1 mg/kg, iv administered as single dose after 24 hrs by liquid chromatography-mass spectroscopy; format: ADME, organism-based; set-up: dose 1 mg/kg, route intravenous; details: in vivo, read-out: Vdss
[3] = tested on: Human immunodeficiency virus 1; test: Antiviral activity against HIV1 isolate 05-121789 assessed as inhibition of viral replication after 7 days by scintillation counting; format: functional, organism-based; details: Human immunodeficiency virus 1, isolate 05-121789, 168 h
[4] = tested on: Human immunodeficiency virus 1; test: Antiviral activity against HIV1 isolate 05-121778 assessed as inhibition of viral replication after 7 days by scintillation counting; format: functional, organism-based; details: Human immunodeficiency virus 1, isolate 05-121778, 168 h
Cytochrome P450 2D6 = Cytochrome P450 2D6 (Homo sapiens, UniProt P10635); test: Inhibition of CYP2D6 up to 30 uM; format: ADME
Cytochrome P450 2D6, sequence (P10635 whole entry): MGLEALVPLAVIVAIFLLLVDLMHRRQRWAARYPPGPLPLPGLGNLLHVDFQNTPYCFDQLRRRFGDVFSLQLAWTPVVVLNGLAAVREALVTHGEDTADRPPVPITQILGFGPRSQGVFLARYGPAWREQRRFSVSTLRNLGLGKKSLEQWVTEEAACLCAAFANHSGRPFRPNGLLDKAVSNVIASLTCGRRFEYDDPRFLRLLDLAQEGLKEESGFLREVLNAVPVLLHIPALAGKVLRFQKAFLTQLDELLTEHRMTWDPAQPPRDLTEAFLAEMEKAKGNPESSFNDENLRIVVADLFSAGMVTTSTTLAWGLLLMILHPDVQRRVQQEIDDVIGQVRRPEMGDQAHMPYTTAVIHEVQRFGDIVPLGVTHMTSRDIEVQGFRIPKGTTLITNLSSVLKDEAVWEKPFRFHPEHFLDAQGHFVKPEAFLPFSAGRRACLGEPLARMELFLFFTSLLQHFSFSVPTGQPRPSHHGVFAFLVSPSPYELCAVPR

[5] = tested on: Human immunodeficiency virus 1; test: Antiviral activity against HIV1 isolate 05-121779 assessed as inhibition of viral replication after 7 days by scintillation counting; format: functional, organism-based; details: Human immunodeficiency virus 1, isolate 05-121779, 168 h
[6] = tested on: Human immunodeficiency virus 1; test: Antiviral activity against HIV1 isolate 05-121782 assessed as inhibition of viral replication after 7 days by scintillation counting; format: functional, organism-based; details: Human immunodeficiency virus 1, isolate 05-121782, 168 h
[7] = target: Voltage-gated inwardly rectifying potassium channel KCNH2 (Homo sapiens, UniProt Q12809); test: Inhibition of human ERG up to 10 uM
Voltage-gated inwardly rectifying potassium channel KCNH2, sequence (Q12809 whole entry): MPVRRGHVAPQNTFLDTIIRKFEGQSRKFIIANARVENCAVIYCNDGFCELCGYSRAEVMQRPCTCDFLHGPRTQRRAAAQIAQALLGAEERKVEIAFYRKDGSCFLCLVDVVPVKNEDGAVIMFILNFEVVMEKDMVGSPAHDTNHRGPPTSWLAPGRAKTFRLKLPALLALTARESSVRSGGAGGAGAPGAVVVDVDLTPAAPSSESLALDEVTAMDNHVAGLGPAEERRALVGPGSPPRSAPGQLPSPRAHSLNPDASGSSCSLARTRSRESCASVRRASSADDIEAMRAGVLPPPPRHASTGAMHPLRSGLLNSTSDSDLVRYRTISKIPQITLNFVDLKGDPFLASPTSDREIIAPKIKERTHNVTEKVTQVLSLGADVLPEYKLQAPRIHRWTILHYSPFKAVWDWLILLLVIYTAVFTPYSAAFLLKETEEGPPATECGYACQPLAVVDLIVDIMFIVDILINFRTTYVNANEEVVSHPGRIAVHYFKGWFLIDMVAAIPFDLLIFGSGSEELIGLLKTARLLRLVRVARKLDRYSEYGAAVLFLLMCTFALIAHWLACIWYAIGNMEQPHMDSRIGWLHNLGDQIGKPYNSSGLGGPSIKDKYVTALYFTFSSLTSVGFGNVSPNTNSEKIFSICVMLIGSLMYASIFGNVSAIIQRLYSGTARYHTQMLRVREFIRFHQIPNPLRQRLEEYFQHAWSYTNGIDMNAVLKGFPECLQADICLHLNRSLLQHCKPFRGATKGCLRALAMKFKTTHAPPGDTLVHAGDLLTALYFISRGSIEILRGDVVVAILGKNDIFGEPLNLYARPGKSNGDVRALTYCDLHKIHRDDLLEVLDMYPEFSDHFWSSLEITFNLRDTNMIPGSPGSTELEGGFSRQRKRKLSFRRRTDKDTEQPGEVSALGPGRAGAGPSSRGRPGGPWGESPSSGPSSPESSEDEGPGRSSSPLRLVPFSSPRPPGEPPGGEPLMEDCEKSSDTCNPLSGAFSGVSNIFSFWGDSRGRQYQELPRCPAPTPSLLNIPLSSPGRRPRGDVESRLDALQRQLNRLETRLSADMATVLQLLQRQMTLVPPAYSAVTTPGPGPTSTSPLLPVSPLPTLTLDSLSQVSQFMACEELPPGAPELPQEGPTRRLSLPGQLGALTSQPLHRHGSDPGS

[8] = Oral bioavailability in mouse at 3 mg/kg administered as single dose after 24 hrs by liquid chromatography-mass spectroscopy; format: ADME, organism-based; details: in vivo
[9] = tested on: Human immunodeficiency virus 1; test: Antiviral activity against HIV1 isolate 05-121800 assessed as inhibition of viral replication after 7 days by scintillation counting; format: functional, organism-based; details: Human immunodeficiency virus 1, isolate 05-121800, 168 h
[10] = tested on: Human immunodeficiency virus 1; test: Antiviral activity against HIV1 isolate 05-121773 assessed as inhibition of viral replication after 7 days by scintillation counting; format: functional, organism-based; details: Human immunodeficiency virus 1, isolate 05-121773, 168 h
[11] = Half life in dog at 3 mg/kg, po administered as single dose by liquid chromatography-mass spectroscopy; format: ADME, organism-based, Canis lupus familiaris; set-up: dose 3 mg/kg, route oral; details: in vivo
Summary of the method: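 Single oral dose of 3 mg/kg. Plasma was sampled at serial times over 24 h and measured by LC-MS/MS. Half-life was derived by pharmacokinetic analysis.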

Cytochrome P450 2C19 = Cytochrome P450 2C19 (Homo sapiens, UniProt P33261); test: Inhibition of CYP2C19 up to 30 uM; format: ADME
Cytochrome P450 2C19, sequence (P33261 whole entry): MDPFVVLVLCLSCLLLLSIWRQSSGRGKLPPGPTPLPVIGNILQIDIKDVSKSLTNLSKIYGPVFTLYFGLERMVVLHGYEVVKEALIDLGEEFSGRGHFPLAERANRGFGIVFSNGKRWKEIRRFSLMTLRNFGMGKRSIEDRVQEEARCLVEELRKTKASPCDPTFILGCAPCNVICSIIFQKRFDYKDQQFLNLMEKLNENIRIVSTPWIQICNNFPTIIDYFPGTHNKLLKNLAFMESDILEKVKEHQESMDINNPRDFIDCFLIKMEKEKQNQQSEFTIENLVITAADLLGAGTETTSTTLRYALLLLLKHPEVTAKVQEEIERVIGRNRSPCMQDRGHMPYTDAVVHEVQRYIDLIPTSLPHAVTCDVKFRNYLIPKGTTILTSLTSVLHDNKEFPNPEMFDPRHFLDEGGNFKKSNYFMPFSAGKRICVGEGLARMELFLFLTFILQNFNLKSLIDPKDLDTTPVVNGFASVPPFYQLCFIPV

[12] = tested on: Human immunodeficiency virus 1; test: Antiviral activity against HIV1 isolate 05-121799 assessed as inhibition of viral replication after 7 days by scintillation counting; format: functional, organism-based; details: Human immunodeficiency virus 1, isolate 05-121799, 168 h
[13] = tested on: Human immunodeficiency virus 1; test: Antiviral activity against HIV1 isolate 05-121781 assessed as inhibition of viral replication after 7 days by scintillation counting; format: functional, organism-based; details: Human immunodeficiency virus 1, isolate 05-121781, 168 h
[14] = tested on: Human immunodeficiency virus 1; test: Antiviral activity against HIV1 isolate 05-121802 assessed as inhibition of viral replication after 7 days by scintillation counting; format: functional, organism-based; details: Human immunodeficiency virus 1, isolate 05-121802, 168 h
[15] = tested on: Human immunodeficiency virus 1; test: Antiviral activity against HIV1 isolate 05-121775 assessed as inhibition of viral replication after 7 days by scintillation counting; format: functional, organism-based; details: Human immunodeficiency virus 1, isolate 05-121775, 168 h
[16] = Volume of distribution at steady state in mouse at 1 mg/kg, iv administered as single dose after 24 hrs by liquid chromatography-mass spectroscopy; format: ADME, organism-based; set-up: dose 1 mg/kg, route intravenous; details: in vivo, read-out: Vdss
[17] = tested on: Human immunodeficiency virus 1; test: Antiviral activity against HIV1 isolate 05-121801 assessed as inhibition of viral replication after 7 days by scintillation counting; format: functional, organism-based; details: Human immunodeficiency virus 1, isolate 05-121801, 168 h
[18] = tested on: Human immunodeficiency virus 1; test: Antiviral activity against HIV1 isolate 05-121771 assessed as inhibition of viral replication after 7 days by scintillation counting; format: functional, organism-based; details: Human immunodeficiency virus 1, isolate 05-121771, 168 h
Cavia porcellus = organism: Cavia porcellus; test: Inhibition of guinea pig ileum ACE at 30 uM; format: tissue-based
Summary of the method: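 Isolated guinea pig ileum preparation; ACE inhibition measured as maximal inhibition at 30 μM.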

[19] = tested on: Human immunodeficiency virus 1; test: Antiviral activity against HIV1 3B infected in human HOS cells after 72 hrs by luminescence assay in presence of 45 mg/ml human serum albumin; format: functional, organism-based; details: Human immunodeficiency virus 1, 3B
Summary of the method: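 HOS LTR-luciferase viral assay (1 h compound pre-incubation, virus plus compound, 72 h, 37°C, luminescence) run with human serum albumin (45 mg/ml) with or without α-acid glycoprotein (1 mg/ml). Protein-free IC50 served as baseline for fold shift.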

HOS = test: Cytotoxicity against human HOS cells infected with HIV1 3B after 72 hrs by celltiter glow assay; format: cell-based
[20] = tested on: Human immunodeficiency virus 1; test: Antiviral activity against HIV1 isolate 05-121790 assessed as inhibition of viral replication after 7 days by scintillation counting; format: functional, organism-based; details: Human immunodeficiency virus 1, isolate 05-121790, 168 h
Cytochrome P450 3A4 = Cytochrome P450 3A4 (Homo sapiens, UniProt P08684); test: Inhibition of CYP3A4 up to 30 uM; format: ADME
Cytochrome P450 3A4, sequence (P08684 whole entry): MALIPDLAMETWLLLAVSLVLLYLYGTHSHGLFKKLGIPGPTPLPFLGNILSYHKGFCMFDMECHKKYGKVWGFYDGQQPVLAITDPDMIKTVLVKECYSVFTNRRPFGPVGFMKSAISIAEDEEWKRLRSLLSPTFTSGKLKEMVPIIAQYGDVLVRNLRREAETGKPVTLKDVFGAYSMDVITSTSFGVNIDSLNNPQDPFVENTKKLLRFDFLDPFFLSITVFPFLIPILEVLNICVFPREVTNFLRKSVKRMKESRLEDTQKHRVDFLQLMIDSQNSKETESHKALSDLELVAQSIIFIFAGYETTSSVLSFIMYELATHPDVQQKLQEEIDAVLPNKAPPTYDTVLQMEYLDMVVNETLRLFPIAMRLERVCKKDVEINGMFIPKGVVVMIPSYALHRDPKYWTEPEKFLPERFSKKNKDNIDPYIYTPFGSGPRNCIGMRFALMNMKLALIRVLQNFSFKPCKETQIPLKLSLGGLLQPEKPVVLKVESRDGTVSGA

[21] = Clearance in mouse at 1 mg/kg, iv administered as single dose after 24 hrs by liquid chromatography-mass spectroscopy; format: ADME, organism-based; set-up: dose 1 mg/kg, route intravenous; details: in vivo
Summary of the method: (§1)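 Single intravenous dose of 1 mg/kg. Plasma was sampled at serial times over 24 h and measured by LC-MS/MS. Clearance was derived by pharmacokinetic analysis.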

[22] = tested on: Human immunodeficiency virus 1; test: Antiviral activity against HIV1 isolate 05-121774 assessed as inhibition of viral replication after 7 days by scintillation counting; format: functional, organism-based; details: Human immunodeficiency virus 1, isolate 05-121774, 168 h
[23] = Clearance in dog at 1 mg/kg, iv administered as single dose after 24 hrs by liquid chromatography-mass spectroscopy; format: ADME, organism-based, Canis lupus familiaris; set-up: dose 1 mg/kg, route intravenous; details: in vivo; summary of the method: as §1
[24] = tested on: Human immunodeficiency virus 1; test: Antiviral activity against HIV1 isolate 05-121798 assessed as inhibition of viral replication after 7 days by scintillation counting; format: functional, organism-based; details: Human immunodeficiency virus 1, isolate 05-121798, 168 h
[25] = target: C-X-C chemokine receptor type 4 (Homo sapiens) (UniProt P61073); test: Agonist activity at human CXCR4 expressed in HEK293 cells assessed as effect intracellular calcium level after 1 hr by FLIPR assay; format: functional, cell-based
[26] = tested on: Human immunodeficiency virus 1; test: Antiviral activity against HIV1 isolate 05-121784 assessed as inhibition of viral replication after 7 days by scintillation counting; format: functional, organism-based; details: Human immunodeficiency virus 1, isolate 05-121784, 168 h

Compound: CN1CCN(c2cccc3nc(CN(C)[C@H]4CCCc5cccnc54)c(CO)n23)CC1
- Activity [1]: Dose-dependent effect
- Vd [2]: 2.1 L/kg
- IC50 [3]: 1 nM
- IC50 [4]: 1 nM
- inhibition (INH) (Cytochrome P450 2D6): Not Active
- IC50 [5]: 1 nM
- IC50 [6]: 1 nM
- inhibition (INH) [7]: Not Active
- bioavailability [8]: 10%
- IC50 [9]: 1 nM
- IC50 [10]: 1 nM
- half-life [11]: > 720 min
- inhibition (INH) (Cytochrome P450 2C19): Not Active
- IC50 [12]: 1 nM
- IC50 [13]: 1 nM
- IC50 [14]: 1 nM
- IC50 [15]: 1 nM
- Vd [16]: 4.2 L/kg
- IC50 [17]: 1 nM
- IC50 [18]: 1 nM
- inhibition (Cavia porcellus): 26%
- IC50 [19]: 2.01 nM
- IC50 (HOS): > 1000 nM
- IC50 [20]: 1 nM
- inhibition (INH) (Cytochrome P450 3A4): Not Active
- clearance [21]: 15.9 mL/min/kg
- IC50 [22]: 1 nM
- clearance [23]: 5.5 mL/min/kg
- IC50 [24]: 1 nM
- Activity [25]: inactive
- IC50 [26]: 1 nM
